The source made the active and inactive calls.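 How the source made its calls: active means viability below 80% at one or more tested concentrations, flagged as toxic; inconclusive means replicate runs disagree on whether the viability criterion is met; inactive means viability at or above 80% at every dose.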

Test system in the first assay: not listed separately
Description: Vero E6 cell cytotoxicity, dose response, cytotoxicity control for PfM17LAP inhibitor project, set 2 (AID 602227). To be noted: Vero E6 viability, CellTiter-Glo luminescence, 72 h; at 50 µM (top of the series). In short, it runs like this:
(§1)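 Test system: Vero E6 cells (African green monkey kidney), viability assay / Buffer or medium: E-MEM plus 10% FBS / Dosing: compound dose-response, 10 concentrations in 2-fold serial dilution / Schedule: 72 h compound exposure at 37 °C, 5% CO2 / Detection: CellTiter-Glo luminescence / Read-out basis: background-subtracted % viability vs DMSO wells, CC50 by 4-parameter fit bounded 0–100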
Usually viability stands for a read-out of living cells in per cent, often relative to untreated cells. Take `Cc1ccc(CC(=O)NO)cc1`: the viability is 102% (inactive). As to `CC(C)(C(=O)NO)c1ccccc1`, the viability is 102% (inactive).

Take `CCC(C)Oc1ccc(CC(=O)OC)cc1` (configuration not stated): the viability was 102% (inactive). Take `COc1ccc(CC(=O)NO)cc1`: the viability was 95.7% (inactive). The same measure, in the same setting: the same measure for `CCOc1ccc(CC(=O)NO)cc1`: 98.9% (inactive); for `COC(=O)Cc1ccc(OCCN(C)C)cc1`: 94.5% (inactive); for `CCCCOc1ccc(CC(=O)O)cc1`: 88.7% (inactive).

With `CCCOc1ccc(CC(=O)OC)cc1`, the viability is 94.9% (inactive).

Turning to `CCCCOc1ccc(CNc2c(N(O)Cc3ccccc3)c(=O)c2=O)cc1`, the viability is 92.8% (inactive). `COC(=O)Cc1ccc(OCC(C)C)cc1`: the viability is 101% (inactive). As to `CCCCOc1ccc(CNc2c(N(C)O)c(=O)c2=O)cc1`, the viability is 90% (inactive).

The subject of the next assay is Vero E6 viability, CellTiter-Glo luminescence, 72 h. The assay is described as above.
Conditions: not given
In short, it runs like this:
as §1
As usually defined, the CC50 is the concentration at which the toxic effect on the cells reaches its halfway point. Take `CN(O)C(=O)Cc1ccc(OCc2ccccc2)cc1`: the CC50 was 24.8 µM. Same read-out and setting: in the case of `CCCCc1ccc(CC(=O)NO)cc1` it was 34.7 µM. Turning to `CCCCCCCCCC(=O)NO`, the CC50 was 25.2 µM. For `CCCCOc1ccc(CC(=O)N(C)O)cc1`, the CC50 is 27.2 µM. On the same count and under the same terms, in the case of `CCCCOc1ccc(CCC(=O)NO)cc1` it was 29.1 µM. Regarding `O=C(Cc1ccc(Oc2ccccc2)cc1)NO`, the CC50 is 32.4 µM.

The values are drawn from PubChem BioAssay AID602227 (Southern Research Specialized Biocontainment Screening …, 2012).
